Results on 74 sequences are retold here after the array DNA melting data of Ke et al. (doi:10.1101/2024.01.08.574731).

Series [1] is described as follows: folding enthalpy; higher = less favourable; fluorescence melt of hairpins on a sequencing array, two-state fit. As to conditions: sodium 0.088 M. The method, boiled down:
(§1)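 Hairpins were imaged by Cy3 fluorescence on a sequenced MiSeq flow cell with annealed Cy3 and quencher oligos, in 50 mM Na-HEPES pH 8.0, 25 mM NaCl, in 2.5 °C steps up to 60 °C. Bootstrapped two-state fits of normalised signals gave melting temperature and folding enthalpy. Four replicates were combined by inverse variance, and fitted temperatures were raised by 9.35 °C to match UV melts.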

Series [2] can be described thus: melting temperature; fluorescence melt of hairpins on a sequencing array, two-state fit, raised by 9.35 °C to match UV melts. As to conditions: sodium 0.088 M. The essentials: as §1

CGGTCGGAAACGACCCCG ((((((....)))..))): the folding enthalpy in series [1] was -9.36 kcal/mol. Also, the Tm in series [2] is 37.3 °C.
The matching figures for CGGTCGGAAACGAGCCG ((((((....))).))): -21.6 kcal/mol and 51.2 °C.
The matching figures for CGGTCGGAAACGAGTCCG ((((((....)))..))): -20.6 kcal/mol and 39.4 °C.
The matching figures for CGGTGGCGGAAACGCCCG (((..(((....)))))): -11.5 kcal/mol and 47 °C.
Turning to CGGTGTCGGAAACGACCG (((..(((....)))))), in series [1], the folding enthalpy is -11.9 kcal/mol. In series [2], the Tm is 47.5 °C.
On to CGGTTACGGAAACGTCCG (((..(((....)))))), for which the folding enthalpy in series [1] is -23.3 kcal/mol. Moreover, in series [2], the Tm came out at 36.1 °C.
The matching figures for CGGTTCCGGAAACGGCCG (((..(((....)))))): -21 kcal/mol and 43.3 °C.
The matching figures for CGTACACGGAAACGTACG (((..(((....)))))): -25.7 kcal/mol and 40.8 °C.
In the case of CGTACCGGAAACGGACG (((.(((....)))))), in series [1], the folding enthalpy was -21.2 kcal/mol. The Tm in series [2] turned out to be 45.7 °C.
Regarding CGTACCGGAAACGGCACG (((.(((....))).))), the folding enthalpy in series [1] is -39.9 kcal/mol. For the same sequence, in series [2], the Tm came out at 50.2 °C.
With CGTACGGAAACGTAGACG ((((((....)))..))), the folding enthalpy in series [1] is -17 kcal/mol. In addition, in series [2], the Tm is 36.6 °C.
For the sequence CGTACGGAAACGTCGACG ((((((....)))..))), in series [1], the folding enthalpy is -12.9 kcal/mol. The Tm in series [2] came out at 37.5 °C.
Taken in the same sequence, the figures for CGTACGGAAACGTGAACG ((((((....)))..))) were -15.1 kcal/mol and 37.4 °C.
Taken in the same sequence, the figures for CGTACGGAAACGTTACG ((((((....))).))) were -30.6 kcal/mol and 46.1 °C.
Take CGTAGCCGGAAACGGACG (((..(((....)))))): in series [1], the folding enthalpy is -8.93 kcal/mol. For the same sequence, the Tm in series [2] was determined as 31.7 °C.
The matching figures for CGTAGTCGGAAACGAACG (((..(((....)))))): -4.62 kcal/mol and 21.6 °C.
The matching figures for CGTATCGGAAACGAACG (((.(((....)))))): -24.5 kcal/mol and 36.2 °C.
The matching figures for CGTATTCGGAAACGAACG (((..(((....)))))): -17.2 kcal/mol and 28.4 °C.
On to CGTCCCGGAAACGGCACG (((.(((....))).))), for which the folding enthalpy in series [1] was -23.7 kcal/mol. In series [2], the Tm came to 39.9 °C.
The matching figures for CGTCCGGAAACGGTTACG ((((((....)))..))): -13.9 kcal/mol and 39.3 °C.
Turning to CGTGACGGAAACGTACG (((.(((....)))))), in series [1], the folding enthalpy is -25.3 kcal/mol. For the same sequence, in series [2], the Tm amounted to 42.5 °C.
Turning to CGTGCACGGAAACGTACG (((..(((....)))))), in series [1], the folding enthalpy was -8.88 kcal/mol. Further, the Tm in series [2] was 33.2 °C.
On to CGTGCCGGAAACGGACG (((.(((....)))))), for which the folding enthalpy in series [1] is -22 kcal/mol. Further, the Tm in series [2] stood at 48.7 °C.
In the case of CGTGCGGAAACGCACACG ((((((....)))..))), the folding enthalpy in series [1] is -8.09 kcal/mol. In addition, the Tm in series [2] was 43.9 °C.
Regarding CGTGGGAAACCACG (((((....))))), the folding enthalpy in series [1] is -34.5 kcal/mol. Further, in series [2], the Tm turned out to be 58 °C.
The matching figures for CGTGTGAAAACACG (((((....))))): -29.3 kcal/mol and 58.6 °C.
The matching figures for CGTTACCGGAAACGGACG (((..(((....)))))): -17 kcal/mol and 36.9 °C.
Taken in the same sequence, the figures for CGTTCCCGGAAACGGACG (((..(((....)))))) were -21.6 kcal/mol and 35.3 °C.
Turning to CGTTCGGAAACGACAACG ((((((....)))..))), the folding enthalpy in series [1] is -15.2 kcal/mol. The Tm in series [2] was 34.4 °C.
The matching figures for CGTTCGGAAACGACACG ((((((....))).))): -26.9 kcal/mol and 39.3 °C.
Taken in the same sequence, the figures for CGTTCGGAAACGATAACG ((((((....)))..))) were -30.6 kcal/mol and 36.1 °C.
Taken in the same sequence, the figures for CGTTCGGAAACGATGACG ((((((....)))..))) were -20 kcal/mol and 39 °C.
CGTTGTCGGAAACGAACG (((..(((....)))))): in series [1], the folding enthalpy was -11.6 kcal/mol. For the same sequence, the Tm in series [2] was determined as 35.1 °C.
In the case of CGTTTCGGAAACGAACG (((.(((....)))))), the folding enthalpy in series [1] was -26.3 kcal/mol. Also, the Tm in series [2] came to 44.9 °C.
Taken in the same sequence, the figures for CGTTTGAAAAAACG (((((....))))) were -21.2 kcal/mol and 47.3 °C.
The matching figures for CTAACGAAAGTTAG (((((....))))): -23.9 kcal/mol and 49.4 °C.
The matching figures for CTACCGAAAGGTAG (((((....))))): -23.2 kcal/mol and 57.9 °C.
Turning to CTATGGAAACATAG (((((....))))), the folding enthalpy in series [1] is -15.7 kcal/mol. For the same sequence, the Tm in series [2] came to 36.9 °C.
The matching figures for CTATTGAAAAATAG (((((....))))): -8.21 kcal/mol and 23.4 °C.
The matching figures for CTCAAGAAATTGAG (((((....))))): -12.8 kcal/mol and 33.8 °C.
Taken in the same sequence, the figures for CTCATGAAAATGAG (((((....))))) were -21.3 kcal/mol and 44.8 °C.
Turning to CTCCAGAAATGGAG (((((....))))), in series [1], the folding enthalpy is -18.9 kcal/mol. Moreover, the Tm in series [2] was 44.9 °C.
The matching figures for CTGCAGAAATGCAG (((((....))))): -21 kcal/mol and 53.4 °C.
The matching figures for CTGCTGAAAAGCAG (((((....))))): -22.2 kcal/mol and 58.9 °C.
Consider CTGGAGAAATCCAG (((((....))))), for which the folding enthalpy in series [1] was -27.1 kcal/mol. Also, in series [2], the Tm amounted to 43.6 °C.
For the sequence CTGGGGAAACCCAG (((((....))))), the folding enthalpy in series [1] is -25.4 kcal/mol. Also, the Tm in series [2] was 53.5 °C.
As for CTGTCGAAAGACAG (((((....))))), the folding enthalpy in series [1] was -21.3 kcal/mol. Further, in series [2], the Tm was 67.5 °C.
As for CTTCTGAAAAGAAG (((((....))))), the folding enthalpy in series [1] is -14.7 kcal/mol. For the same sequence, the Tm in series [2] worked out at 43.3 °C.
The matching figures for CTTGCGAAAGCAAG (((((....))))): -16.9 kcal/mol and 58.8 °C.
Regarding GAAAAACCGAAAGGTTTC (((..(((....)))))), in series [1], the folding enthalpy is -12.4 kcal/mol. Further, the Tm in series [2] is 34.8 °C.
The matching figures for GAAAAACGAAAGTTGTTC (((.(((....))).))): -19.6 kcal/mol and 33.6 °C.
The matching figures for GAAAACCGAAAGGTATTC (((.(((....))).))): -23.5 kcal/mol and 37.5 °C.
The matching figures for GAAAACGAAAGTTCGTTC ((((((....)))..))): -10.8 kcal/mol and 25.1 °C.
For GAAAACGAAAGTTTTC ((((((....)))))), the folding enthalpy in series [1] is -37.9 kcal/mol. Besides, the Tm in series [2] was found to be 55 °C.
As for GAAAACGAAAGTTTTTC ((((((....))).))), the folding enthalpy in series [1] was -17.8 kcal/mol. Further, the Tm in series [2] stood at 42.1 °C.
Taken in the same sequence, the figures for GAAAAGACGAAAGTCTTC (((..(((....)))))) were -11.8 kcal/mol and 35.6 °C.
For the sequence GAAAAGCGAAAGCTATTC (((.(((....))).))), in series [1], the folding enthalpy was -19.5 kcal/mol. Moreover, the Tm in series [2] is 36.4 °C.
The matching figures for GAAAAGCGAAAGCTTTC (((.(((....)))))): -14.2 kcal/mol and 43.5 °C.
Taken in the same sequence, the figures for GAAACCGAAAGGTAATTC ((((((....)))..))) were -9.6 kcal/mol and 27.9 °C.
Take GAAACCGAAAGGTTATTC ((((((....)))..))): the folding enthalpy in series [1] is -12.4 kcal/mol. Further, the Tm in series [2] was 29.6 °C.
The matching figures for GAAACGCGAAAGCGATTC (((.(((....))).))): -28.3 kcal/mol and 50.8 °C.
Taken in the same sequence, the figures for GAAACGGGAAACCGTTCC (.(((((....))))).) were -14.6 kcal/mol and 39.4 °C.
The matching figures for GAAACTGGAAACAGTTCC (.(((((....))))).): -19.3 kcal/mol and 35.2 °C.
Consider GAAACTGGAAACGGTTTC (((((.(....).))))), for which, in series [1], the folding enthalpy is -34.5 kcal/mol. Also, the Tm in series [2] stood at 44.5 °C.
With GAAAGCGAAAGCTATTC ((((((....))).))), the folding enthalpy in series [1] was -12 kcal/mol. Besides, the Tm in series [2] came out at 30.4 °C.
Taken in the same sequence, the figures for GAAAGCGAAAGCTGATTC ((((((....)))..))) were -19.2 kcal/mol and 42 °C.
The matching figures for GAAAGCGAAAGCTTTTC ((((((....))).))): -12.9 kcal/mol and 47.1 °C.
Taken in the same sequence, the figures for GAAAGGGGAAACTCTTTC (((((.(....).))))) were -25 kcal/mol and 36.3 °C.
For the sequence GAAATACGAAAGTAGTTC (((.(((....))).))), the folding enthalpy in series [1] is -26.7 kcal/mol. Moreover, the Tm in series [2] was 42.1 °C.
Taken in the same sequence, the figures for GAAATCCGAAAGGAGTTC (((.(((....))).))) were -31.9 kcal/mol and 49.4 °C.
As to GAAATGCGAAAGCAGTTC (((.(((....))).))), the folding enthalpy in series [1] was -33.5 kcal/mol. Moreover, the Tm in series [2] was found to be 52.4 °C.
The matching figures for GAAATGGAAACATTTC ((((((....)))))): -30.2 kcal/mol and 46.7 °C.
The matching figures for GAAATGGGAAACCGTTTC ((((.((....)).)))): -33.4 kcal/mol and 43.6 °C.
Consider GAAATTGCGAAAGCATTC (((..(((....)))))), for which the folding enthalpy in series [1] was -6.33 kcal/mol. For the same sequence, in series [2], the Tm worked out at 23.4 °C.
